# Test results: PubChem BioAssay AID1424 (The Scripps Research Institute Molecular Screening Center, 2008)
# The whole screen tested about 220,000 compounds, of which about 390 (0.18%) were called active.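 Rule for the calls: active = activation above its plate's cutoff, the mean activation of test wells on that plate plus 3 SD (cut at about 19% in these data); inactive = the rest.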 Many of the other results were omitted from the sample, so actives are more common in it than they were.
# System: transient receptor potential cation channel N1 (TRPN1/NompC), Danio rerio
# Assay: zebrafish TRPN1 channel agonists, primary screen, cell-based, HEK293, calcium fluorescence (AID 1424);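 note: 0% = DMSO alone and 100% = 87 µM carbachol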
# Conditions: HEK293 zebrafish TRPN1-YFP, Fluo-8 calcium fluorescence; at 3 µM; hits give high values; 100% = response to 87 µM carbachol
# In short: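 Control set: carbachol 87 µM as high control, DMSO as low control; system: HEK293 stable line with zebrafish TRPN1-YFP; read-out: % activation versus carbachol response; detection: intracellular calcium fluorescence with Fluo-8; doses: single test compound dose, 3 µM nominal, 0.3% DMSO; schedule: dye 1 h 37 °C plus 30 min RT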
row,Compound,activation
1,CCOC(=O)COc1nc(C)cc(C(F)(F)F)c1C#N,-0.81% (inactive)
2,O=C(O)CCn1c(SCc2cc(=O)n3ccccc3n2)nc2ccsc2c1=O,0.55% (inactive)
3,CC(C)(C)NC(=O)CN(C(=O)c1csnn1)c1ccccc1-c1ccccc1,1.04% (inactive)
4,CC(=O)c1ccc(N2CCN(S(=O)(=O)c3c(C)[nH]c(=O)[nH]c3=O)CC2)cc1,0.25% (inactive)
5,Cc1cc(C)cc(OCC(=O)O/N=C(\N)Cc2ccc([N+](=O)[O-])cc2)c1,-1.73% (inactive)
6,O=C(O)CCN(Cc1ccccc1)S(=O)(=O)c1c(Cl)cccc1Cl,0.3% (inactive)
7,Cn1ccs/c1=N\S(=O)(=O)c1ccc(C(C)(C)C)cc1,1.16% (inactive)
8,O=C(NCCCn1ccnc1)C(=O)NCC1OCCN1S(=O)(=O)c1cc(F)ccc1F (configuration not stated),1% (inactive)
9,COc1ccc(N2C(=O)c3ccccc3NC2c2ccc(OC)c(CN3CCOCC3)c2)cc1 (configuration not stated),0.64% (inactive)
10,CC(=O)Nc1ccc(S(=O)(=O)NC2(C(F)(F)F)C(=O)Nc3c2c(=O)[nH]c(=O)n3Cc2ccccc2)cc1 (configuration not stated),2.33% (inactive)
11,CC(=O)c1ccc(-c2ccc(Cn3c(C)nc4cc(N)c(C)nc43)cc2)cc1,0.89% (inactive)
12,COc1cc(OC)c(C(=O)NC2CC(C)(C)NC(C)(C)C2)cc1OC,2.05% (inactive)
13,CN(C)CCOCCOc1ccc(Cl)c2ccccc12,1.52% (inactive)
14,CCN1CCC2(CC1)N=C(c1ccc(F)cc1)C(=S)N2C(=O)c1ccc(C)cc1,-0.33% (inactive)
15,Cc1ccc(CN(C)CC(=O)Nc2cccc([N+](=O)[O-])c2)o1,-1.16% (inactive)
16,CC(NC(=O)COC(=O)c1cc(=O)[nH]c2ccccc12)c1ccccc1 (configuration not stated),2.26% (inactive)
17,CN(C)CCCN(Cc1cc2cc3c(cc2[nH]c1=O)OCCO3)C(=O)NC1CCCCC1,1.71% (inactive)
18,CCn1c(CSc2ncccn2)nnc1SCC(=O)N1c2ccccc2CC1C (configuration not stated),-0.46% (inactive)
19,O=C(CCN1CCN(c2ccccc2)CC1)NNC(=S)Nc1ccccc1,2.77% (inactive)

row,Compound,activation
1,COc1ccc(NC(=S)N2N=CCC2c2ccccc2)cc1 (configuration not stated),0.6% (inactive)
2,Cc1ccc(C2C(C#N)C(C#N)N3CCCN23)cc1 (configuration not stated),-0.02% (inactive)
3,O=C(NC(Nc1nc2ccc([N+](=O)[O-])cc2s1)(C(F)(F)F)C(F)(F)F)c1ccccc1,27.4% (active)
4,COc1ccccc1C1CC(=O)n2c(nc(-c3ccccc3)c2-c2ccccc2)S1 (configuration not stated),-0.42% (inactive)
5,CCOc1ccccc1N1CN(Cc2ccccc2)CNC1=S,-0.98% (inactive)
6,COCCN(Cc1cc2cc3c(cc2nc1Cl)OCO3)C(=O)c1cccc(C)c1,0.19% (inactive)
7,NC(=O)c1ccc(NC(=O)COC(=O)c2c3c(nc4ccccc24)/C(=C\c2ccc4c(c2)OCO4)CCC3)cc1,41.6% (active)
8,Fc1ccc(NC(=S)N2CCc3[nH]c4ccccc4c3C2)cc1,3.02% (inactive)
9,CCO/N=C(/C)c1c(O)cc(-c2ccccc2)n(-c2ccccc2)c1=O,0.61% (inactive)
10,Cc1cc(C)c2[nH]c(=O)c(CN(Cc3ccccc3)C(=S)NCCCN(C)C)cc2c1,-0.96% (inactive)
11,CC1(C)CC(=O)C(C2c3ccccc3S(=O)(=O)c3ccccc32)C(=O)C1,-1.19% (inactive)
12,COc1c(C)cc(C(=O)C2CCCN(S(=O)(=O)c3c(C)noc3C)C2)cc1C (configuration not stated),-0.64% (inactive)
13,COc1cc(-c2cc(C(=O)OCC(=O)Nc3ccc4c(c3)OCO4)c3ccccc3n2)cc(OC)c1OC,-1.87% (inactive)
14,COc1cccc(NC(=O)COC(=O)CCOc2ccccc2OC)c1,-1.34% (inactive)
15,CCN(CC)c1ccc2cc(C(=O)O)c(=O)oc2c1,1.02% (inactive)
16,CC(C)n1c(NCc2c[nH]c3ccccc23)nc2ccccc21,-0.19% (inactive)
17,NS(=O)(=O)c1ccc(NC(=O)COC(=O)c2ccc(Cl)nc2)cc1,1.46% (inactive)
18,CCOP(=O)(OCC)C(Nc1ccc([N+](=O)[O-])cc1)c1ccc(Cl)cc1 (configuration not stated),-1.18% (inactive)
19,Cc1nc(=O)c(-c2ccccc2)c(C)n1-c1ccc(Br)cc1,1.06% (inactive)

row,Compound,activation
1,COC(=O)/C(C#N)=C/c1occc1C,1.02% (inactive)
2,NC(=O)CC[C@@H]1NC(=O)[C@@H]2CCCN2C(=O)c2cc([N+](=O)[O-])cc(F)c2NCCC[C@@H](C(N)=O)NC1=O,1.08% (inactive)
3,COc1ccc(COC(=O)N/N=C(\C)CC(=O)Nc2ccc(Cl)cc2)cc1,-1.28% (inactive)
4,Nc1c(C(=O)c2cccs2)sc2nsc(SCCN3CCCCC3)c12,33.7% (active)
5,CCN(CC)C(=O)CC1(c2ccccc2OC)CCOC(C(C)C)C1 (configuration not stated),-0.7% (inactive)
6,O=C(/C=C/c1cccs1)NCc1cccnc1,0.53% (inactive)
7,CCN(CC)c1ccc2cc(C(N)=O)/c(=N\NC(=O)c3ccncc3)oc2c1,31.1% (active)
8,Cc1cc2nc3c(=O)n(Cc4ccccc4)c(=O)[nH]c3nc2cc1N,37.4% (active)
9,COc1cc(NC(=S)NCCSc2ccc(C)cc2)cc(OC)c1,-3.08% (inactive)
10,Cc1nc(S(=O)(=O)c2ccc(Br)cc2)nc2c1CCC2,0.17% (inactive)
11,Cc1ccc(-n2c(C)cc(/C=N/Nc3ccc([N+](=O)[O-])cn3)c2C)c(C)c1,-0.82% (inactive)
12,CCCCCc1ccc(-c2ccc(OCC)cc2)nc1,1.46% (inactive)
13,COc1cc(OC)cc(C(=O)N[C@H](C(=O)Nc2nc3ccccc3[nH]2)C(C)C)c1,-2.24% (inactive)
14,O=C(Cc1c(F)cccc1Cl)Nc1ncc([N+](=O)[O-])s1,18.3% (inactive)
15,COc1cc(OC)c(C(=O)NC2CCCCCC2)cc1OC,32.1% (active)
16,CCCCC(=O)NNC(=S)NC(=O)C(c1ccccc1)c1ccccc1,84.8% (active)
17,O=C(COC(=O)c1c2c(nc3ccccc13)/C(=C\c1cccs1)CCC2)Nc1ccccc1Cl,-1.63% (inactive)
18,COC(=O)c1ccc(C(NC(=O)OCc2ccccc2)/C(C)=C/[C@@H](C)C(=O)NCc2ccc(OC)c(OC)c2)cc1 (some centres not stated),-0.55% (inactive)
19,COc1ccccc1CSc1ncc(-c2ccc([N+](=O)[O-])cc2)[nH]1,-2.17% (inactive)
